Source: PubChem BioAssay (Johns Hopkins Ion Channel Center)
A selection: hits, their analogues and other compounds. The true share with any hit is near 3.7%.
KCNK3 inh = human KCNK3 channel inhibition, primary screen; O14649; CHO-KCNK3 thallium flux, FluxOR fluorescence; stronger effect = lower value; B-score at 10 µM; hit rate 0.84% among 340,000; AID 602410;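 active means B-score under library mean minus 4 SD, starting fluorescence ratio at most library mean plus 5 SD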;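 further: more negative B-score means stronger inhibition of thallium flux through KCNK3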
Target sequence (O14649 whole entry, looked up): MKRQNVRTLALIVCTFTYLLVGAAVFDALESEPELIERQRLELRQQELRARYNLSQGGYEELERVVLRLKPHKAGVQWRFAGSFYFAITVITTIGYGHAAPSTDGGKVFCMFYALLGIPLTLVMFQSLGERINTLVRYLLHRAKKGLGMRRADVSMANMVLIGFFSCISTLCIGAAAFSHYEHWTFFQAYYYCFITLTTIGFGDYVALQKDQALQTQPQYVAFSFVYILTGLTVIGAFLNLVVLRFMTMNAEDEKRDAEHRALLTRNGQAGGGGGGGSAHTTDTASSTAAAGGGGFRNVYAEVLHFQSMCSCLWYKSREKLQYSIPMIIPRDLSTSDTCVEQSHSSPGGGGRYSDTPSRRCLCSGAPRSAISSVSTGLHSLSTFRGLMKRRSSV
hERG protect = hERG (human) protection from proarrhythmic block; Q12809; CHO-hERG, FluxOR thallium flux, dofetilide IC70 present; activation (rescue from dofetilide block), less the hit threshold, % at 10 µM; hit rate 0.51% among 310,000; AID 1511;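 active means activation above the mean of controls blocked by dofetilide plus 5 SD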;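 further: thallium influx through hERG after potassium depolarization seen as dye fluorescence rise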
KCNQ1 inh = blocks the human KCNQ1 potassium channel; hit rate 1.3% among 310,000; CHO-K1 KCNQ1, FluxOR thallium flux fluorescence; stronger effect = higher value; AID 2642; P51787; B-score at 10 µM;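 active means compounds whose thallium flux B-score, printed positive for inhibition, exceeds three library SD while starting fluorescence stays within three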;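 further: channel opened by potassium depolarization with thallium stimulus after 20 min compound exposure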
KCNQ1 pot = potentiators or activators of human KCNQ1 potassium channel; P51787; CHO-K1 KCNQ1, thallium flux FluxOR fluorescence; stronger effect = higher value; AID 2648; hit rate 0.35% among 310,000; B-score at 10 µM;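 active means fluorescence ratio B-score, a plate-corrected score, at least three library SD, with initial intensity B-score within 5 SD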
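Assay system: stable KCNQ1 CHO-K1 line; medium: assay buffer, equal DMSO in all wells; timing: 90 min dye loading and 20 min compound exposure, both at room temperature; technique: kinetic FluxOR thallium fluorescence, 10-s 1-Hz baseline, 110-s post-stimulus read; read-out basis: B score of baseline-normalized fluorescence ratio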
Kir21 inh = inhibitors of mouse Kir2.1 inward-rectifier potassium channel | P35561 | hit rate 0.85% among 310,000 | B-score at 10 µM | HEK293-Kir2.1, FluxOR thallium flux fluorescence; stronger effect = lower value | AID 1672;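 active means fluorescence ratio B-score at or below minus 3 SD of library scores, with starting-brightness B-score within 2 SD, cut at about -4.2 in these data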;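 further: channel flux triggered by added potassium and thallium sulfate stimulus; B-score of peak minus minimum fluorescence over baseline after thallium stimulus; more negative B-score means stronger Kir2.1 block with less thallium influx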
KCNK9 inh = human KCNK9 channel inhibition. hit rate 1.2% among 310,000. Q9NPC2. B-score at 10 µM. AID 488922. HEK293 KCNK9, FluxOR thallium flux fluorescence; stronger effect = lower value;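 active means ratio B-score over 3 SD below the library mean, with starting fluorescence within 5 SD of its mean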;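 further: negative B-score means less thallium flux so channel inhibition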
KCNK9 inh conf = confirmation of human KCNK9 potassium channel inhibitors; shares compounds with KCNK9 inh; hit rate 43% among 4,900; HEK293 KCNK9 cells, FluxOR thallium flux fluorescence; AID 492992; inhibition, % at 10 µM;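 active means thallium signal inhibited by more than 5 SD of the compound-free buffer control wells, on both duplicate plates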;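 further: 0% = assay buffer control wells without compound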
Kir2-1 spec = mouse Kir2.1 off-target activity of KCNK9 modulators. inhibition, % at 10 µM. hit rate 4% among 4,900. shares compounds with KCNK9 inh. Kir2.1 cells, FluxOR thallium flux fluorescence;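 active means thallium signal drop more than 5 SD beyond the mean of the no-compound control wells, seen in both duplicate plates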;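 further: signal is fluorescence rise after thallium addition divided by baseline fluorescence; plate controls were assay buffer only for no effect and full block by chlorpromazine control for full effect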
KCNK9 uninduced = second counter-screen for KCNK9 modulators: effect in non-induced cells | hit rate 40% among 4,900 | AID 492997 | shares compounds with KCNK9 inh | inhibition, % at 10 µM | non-induced KCNK9-HEK293, FluxOR thallium flux;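 active means thallium signal drop beyond 5 SD of the untreated control mean, on both duplicate plates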;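 further: plate controls were buffer only IC0 wells for no effect and SID17386958 at its maximal inhibitory level for full effect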
* marks the source's active call; other numbers are inactive results; i = inactive; . = no result given.

SMILES	KCNK3 inh	hERG protect	KCNQ1 inh	KCNQ1 pot	Kir21 inh	KCNK9 inh	KCNK9 inh conf	Kir2-1 spec	KCNK9 uninduced
CC(=O)c1c(C)[nH]c(C(=O)C(C)Sc2nnc(NC3CC3)s2)c1C (stereo not drawn)	i	.	.	.	.	.	.	.	.
CCOC(=O)C1CCN(CCCSc2ccc(Cl)cc2)CC1	i	-5	i	i	-4.2*	i	i	i	i
N#C/C(=C/c1ccc(N2CCCCCC2)o1)c1ccc(Cl)cc1	i	-31	7*	i	-3.8	-10*	60%*	i	78%*
Nc1nc(-c2ccccc2)c(CCCOc2ccc(NC(=O)CBr)cc2)c(=O)[nH]1	i	.	.	.	.	.	.	.	.
CC(C)OC(=O)CSc1nnc(SCc2cccc3ccccc23)s1	i	-5	i	i	0.43	i	i	i	i
CCn1c(SCc2ccc(Cl)cc2Cl)nc2nc3c(cc2c1=O)CCCC3	i	-13	i	i	0.32	i	i	i	i
Cc1ccc(NNC(=O)C(O)(c2cccc(C(F)(F)F)c2)c2cccc(C(F)(F)F)c2)cc1	i	-14	i	i	-0.88	i	.	.	.
CC(Oc1ccccc1)C(=O)Nc1ccc(F)c(S(=O)(=O)N2CCOCC2)c1 (stereo not drawn)	i	.	.	.	.	.	.	.	.
O=C(NCC1CC1)c1onc(CSc2ccc(F)cc2)c1C(=O)NCC1CC1	i	-3	i	i	-1.3	i	.	.	.
O=C(O)c1cccc(NS(=O)(=O)c2ccc(C3CCCCC3)cc2)c1	i	-10	i	i	0.09	i	.	.	.
O=C1C2CCCCC2C(=O)N1Cc1ccccc1 (stereo not drawn)	i	-4	i	i	0.6	i	.	.	.
S=C(c1cn(Cc2ccccc2)c2ccccc12)N1CCOCC1	i	-2	i	i	-2.6	i	.	.	.
CCn1c(SC(C)C(=O)Nc2ccc3c(c2)OCCO3)nnc1C1CC1 (stereo not drawn)	i	.	.	.	.	.	.	.	.
O=C(CSc1nc(Nc2ccccc2)nc(N2CCOCC2)n1)Nc1ccc([N+](=O)[O-])cc1	i	-12	i	i	-0.18	i	.	.	.
COc1ccc(-c2ccc3oc(-c4ccsc4)cc(=O)c3c2)cn1	i	.	.	.	.	.	.	.	.
COc1ccc2c(C)cc(SCC(=O)Nc3nsc(-c4ccc(C)cc4)n3)nc2c1	i	-22	i	i	-0.3	-14*	48%*	i	i
O=C(COC(=O)CCNS(=O)(=O)c1cccc(C(F)(F)F)c1)NC(=O)NC1CCCCC1	i	-13	i	i	-0.39	-15*	61%*	i	31%*
CN1CCN(C(=S)NC(=O)c2cccc([N+](=O)[O-])c2)CC1	i	-4	i	i	-0.69	i	.	.	.
COc1ccc(C2c3ccc4ccccc4c3Oc3ncn(CCO)c(=N)c32)cc1OC (stereo not drawn)	i	-10	i	i	-1.8	i	.	.	.
Cc1nn(Cc2ccc(C(=O)NC(C)(C)C)o2)c(C)c1Br	i	-17	i	i	-0.67	i	.	.	.
COc1ccc(-n2c(SCC(=O)Nc3ccc4c(c3)OCO4)nc3ccccc3c2=O)cc1	i	-7	i	i	1.3	-9.3*	38%*	i	36%*
CCN1C(=O)CCN(C2CCCC2)c2nc(Nc3ccc(C(=O)NC4CCN(C)CC4)cc3OC)ncc21	i	.	.	.	.	.	.	.	.
COc1cc(OC)nc(Oc2ccccc2C(=O)Oc2ccccc2Cl)n1	i	1	i	i	-3.6	-11*	42%*	i	28%*
CCOc1ccc2nc(SCC(=O)NC(=O)NCc3ccco3)[nH]c2c1	i	-11	i	i	1.1	i	i	i	i
Oc1oc(-c2ccc(Br)cc2)nc1/C=N/c1ccccn1	i	-7	i	i	0.11	i	.	.	.
SMILES	KCNK3 inh	hERG protect	KCNQ1 inh	KCNQ1 pot	Kir21 inh	KCNK9 inh	KCNK9 inh conf	Kir2-1 spec	KCNK9 uninduced
CCOc1cc(/C=C2\C(=O)N(c3cccc(C(F)(F)F)c3)C(=O)c3ccccc32)ccc1O	i	-5	i	i	0.41	i	.	.	.
CC1SCC(NC(=O)c2cccc(Cl)c2)CS1 (stereo not drawn)	i	-9	i	i	-0.16	-10*	44%*	i	26%*
c1ccc(COc2cccc(CN3CCN(c4ccccn4)CC3)c2)cc1	i	-20	i	i	0	-9.1*	35%*	i	27%*
CCCn1c(C)cc(C(=O)CSc2nc3ccccc3c(=O)n2Cc2ccco2)c1C	i	-2	i	i	-0.14	i	i	i	i
COC(=O)c1cc(NC(=O)Nc2cc(OC)ccc2OC)cc(C(=O)OC)c1	i	-16	i	i	2.2	-11*	31%*	i	i
O=C(Nc1cccc(-c2csc(Nc3ccccc3)n2)c1)c1ccccc1	i	-19	i	i	1.5	i	i	i	i
N#CC1=C(N)OC2=C(CCc3ccccc32)C1c1ccccc1 (stereo not drawn)	i	-3	i	i	-1.4	-8.7*	36%*	i	40%*
C[C@@H](Oc1ccccc1)c1nnn(Cc2ccccc2)c1-c1c([C@@H](C)Oc2ccccc2)nnn1Cc1ccccc1	.	-8	i	i	0	-12*	i	i	36%*
Clc1cccc(CSc2nccn2-c2ccccc2)c1	i	-14	i	i	-7.8*	i	i	i	i
Cc1ccc(C)c(N=Nc2ccc(O)c3ncccc23)c1	i	-6	i	i	0.98	i	.	.	.
Cc1cccc(-c2ccc3c(c2)C2CC3CCN2Cc2ccc3c(c2)OCO3)c1 (stereo not drawn)	i	.	.	.	.	.	.	.	.
Cc1ccc(S(=O)(=O)N2CCN(C(=O)CNC(=O)c3sc4ccccc4c3Cl)CC2)cc1	i	-11	i	i	0.88	i	.	.	.
c1ccc(CSc2cc3ccccc3[nH]2)cc1	i	-10	i	i	0.03	i	.	.	.
O=[N+]([O-])c1cccc2ccc(/C=C/c3ccc(F)cc3)nc12	i	-9	i	i	0.58	-13*	48%*	i	32%*
O=C(NCC1CCCN1S(=O)(=O)c1cccs1)c1cccc(F)c1 (stereo not drawn)	i	-12	i	i	-1	i	.	.	.
